Compound activity (PubChem)
Only some compounds are listed: those with a hit (about 2.4% of all), similar ones and a draw of the others.
Rin1-Abl PPI inh: inhibitors of human Rin1-Abl protein interaction; inhibition, % at 7.35 µM; TR-FRET Rin1/Abl binding, biochemical; P00519+Q13671; actives 0.4% (n = 360,000); AID 588664; in the data active = inhibition above about 5%, passing the limit was not always enough
CSN inh: blocks human CSN-mediated cullin deneddylation. Q92905. Purified CSN, SCF-Nedd8-OG deneddylation, fluorescence polarization. inhibition, % at 12.5 µM. actives 0.38% (n = 360,000). AID 651999;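 active = pattern-corrected inhibition above about 35%, with an unprinted fluorescence ratio check between 0.5 and 1.5, limit read from the data, passing the limit was not always enough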;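 also: 0% = enzyme with substrate and 100% = substrate without enzyme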
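Test system: Human Csn5 produced in HEK293T cells | Compound: 12.5 µM single point | Times: 90 min, room temperature | Signal: Fluorescence polarization readout | Read-out basis: % inhibition of substrate cleavage by Csn5 | Controls: no-enzyme wells high, enzyme-with-substrate wells low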
Rpn11 block: inhibitors of human proteasome Rpn11 | O00487 | inhibition, % at 20 µM | human 26S proteasome, Ub4-pepOG fluorescence polarization; 20S core pre-blocked with epoxomicin | actives 0.59% (n = 360,000);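 active = inhibition at 20 µM, scaled to each plate's controls, above about 33%, limit read from the data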
Target sequence (O00487 whole entry, looked up): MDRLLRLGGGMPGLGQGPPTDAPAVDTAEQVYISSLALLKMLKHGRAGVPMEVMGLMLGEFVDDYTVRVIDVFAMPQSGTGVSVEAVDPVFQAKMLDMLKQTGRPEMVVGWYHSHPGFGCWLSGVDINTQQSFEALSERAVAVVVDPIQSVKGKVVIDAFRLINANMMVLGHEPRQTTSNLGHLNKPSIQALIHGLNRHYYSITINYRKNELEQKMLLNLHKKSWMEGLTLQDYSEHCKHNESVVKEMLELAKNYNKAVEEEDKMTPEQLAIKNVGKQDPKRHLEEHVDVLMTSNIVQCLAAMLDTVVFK
HNF4A DNA FP: change in binding of human HNF4 alpha to DNA; P41235; HNF4a-FITC DNA binding, fluorescence polarization, 1 h; activity change, % at 10 µM; actives 0.3% (n = 360,000); AID 1224865; in the data active = activity change above about 30%, passing the limit was not always enough
Neddylation inh: inhibitors of human cullin neddylation | actives 0.58% (n = 360,000) | inhibition, % at 25 µM | TR-FRET cullin neddylation, biochemical | AID 651699 | P61081+Q13564; in the data active = inhibition above about 36%
TPT1 inh: blocks Candida albicans tRNA 2'-phosphotransferase; actives 0.81% (n = 300,000); AID 1962; inhibition, % at 5 µM; recombinant caTPT1, FP RNA substrate dephosphorylation;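 active = inhibition above the mean of all tested compounds plus 3 SD, set per screening campaign, cut at about 24% in these data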;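 also: plate controls were DMSO alone for no effect and ferristatin control at 100 nM for full effect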
Rpn11 confirm: Rpn11 inhibition confirmation, single concentration; shares compounds with Rpn11 block; purified human 26S proteasome, Ub4-pepOG fluorescence polarization; proteasome pretreated with epoxomicin; inhibition, % at 20 µM; actives 29% (n = 1,900)
MMP-2 counter: counter-screen for RPN11 inhibitors: inhibition of human MMP-2; shares compounds with Rpn11 block; recombinant MMP-2, FRET peptide cleavage fluorescence; inhibition, % at 20 µM; actives 4% (n = 1,900);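 also: human MMP-2 activated beforehand with APMA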
Thrombin inh: thrombin (bovine) inhibition counter-screen; AID 602333; shares compounds with Rpn11 block; actives 13% (n = 1,900); inhibition, % at 20 µM; bovine thrombin cleavage of Ub4-pepOG, fluorescence polarization;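 active = mean inhibition at least 40% at 20 µM, or signal 3 deviations below plate average, so some actives read negative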;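 also: plate controls were thrombin with DMSO for no effect and buffer wells lacking thrombin for full effect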
Starred values were filed as active, the others as inactive; i = inactive; · = no result given. Rule as the data show it, unless noted: active = inhibition above about 40%; inactive = the rest.

SMILES | Rin1-Abl PPI inh | CSN inh | Rpn11 block | HNF4A DNA FP | Neddylation inh | TPT1 inh | Rpn11 confirm | MMP-2 counter | Thrombin inh
Cc1cc(N)c(NC2=CC(=O)CC(C)(C)C2)cc1C | -1 | -5 | 54* | -27 | -2 | -1 | 8 | -9 | 3
COCCn1cc(C(=O)c2cc(Br)ccc2O)cc(C#N)c1=O | 2 | -8 | 94* | 9 | -9 | 17 | 8 | 21 | 4
Cc1cccc(C)c1-n1nnnc1C1(C)CCC(=O)N1c1ccc(N2CCOCC2)cc1 (configuration not stated) | · | -6 | · | 6 | 0 | · | · | · | ·
COc1ccc(Cl)cc1NC(=O)CN(C)C(=O)C1COc2ccccc2O1 (configuration not stated) | 1 | -3 | 4 | 2 | 4 | · | · | · | ·
CCOC(=O)Cc1csc(NC(=O)c2ccc(Cl)nc2)n1 | -1 | 6 | 36* | 9 | 1 | 12 | 21 | -33 | -1
Cc1ccc(CNC(=O)c2cccc3c2C(=O)c2ccc(N4CCOCC4)cc2S3(=O)=O)cc1 | -4 | 3 | 23 | 29 | -29 | · | · | · | ·
NC(=O)COc1ccc(/C=N\NC(=O)c2ccc(-c3ccccc3)cc2)cc1 | -1 | 27 | 125* | 5 | · | -2 | 3 | -10 | -2
CN1CCN(C(c2ccc(Cl)cc2)c2cc(Cl)c3cccnc3c2O)CC1 (configuration not stated) | 3 | 2 | 46* | 0 | 14 | 0 | 44* | 28 | -8
CC(C)(C)n1nnnc1C(c1cc2ccccc2o1)N1CCN(C(=O)OCc2ccccc2)CC1 (configuration not stated) | · | -4 | · | -2 | -2 | · | · | · | ·
Cc1nc(C)c(C(=O)N/N=C/c2cc(Br)ccc2O)s1 | -4 | 6 | 47* | 5 | 18 | 24 | 5 | -34 | 10
Cn1c2ccccc2c(=O)c2c(=O)n(C3CCCCCC3)c(C3CCCCC3)nc21 | 0 | -5 | 146* | 67* | i | · | -4 | -40 | -7
Cc1ccc(-c2nc3ccccc3o2)cc1NC(=S)NC(=O)c1cc2ccccc2o1 | -1 | -5 | 47* | 18 | 2 | 0 | -3 | -14 | 11
CCc1ccc(C(=O)NNc2ccc(Cl)cc2)cc1 | 1 | -2 | 37* | -35 | -7 | -2 | -4 | -22 | -9
CC(C)CCNC(=O)c1cn(CC(C)C)c(=O)c2c1c1ccccc1n2C | 0 | -2 | 8 | 18 | 13 | -3 | · | · | ·
CCN(CC)C(=O)CSc1nc2c(sc(=S)n2-c2ccccc2OC)c(=O)n1-c1ccccc1 | 2 | 5 | 41* | 1 | -14 | -6 | 2 | 10 | 17
CCCc1nc(SCc2ccc(OCC)cc2)n[nH]1 | 1 | -2 | -3 | 2 | 4 | 1 | · | · | ·
CCOC(=O)C1CCCN(Cc2nc3ccc([N+](=O)[O-])cc3c(=O)n2-c2ccc(OC)cc2OC)C1 (configuration not stated) | -2 | 4 | 109* | 37* | -19 | 0 | 0 | -25 | -15
Cc1nnc(SCCC(=O)Nc2ccccc2Cl)o1 | 0 | 3 | -2 | 1 | 0 | -1 | · | · | ·
N#Cc1cc(C(=O)c2cc(Br)ccc2O)cn(Cc2ccccc2)c1=O | 2 | 7 | 50* | 18 | -23 | 16 | 13 | 0 | 18
C=CCC1(Cl)C(=O)C(Cl)=C(N2CCOCC2)C1(OC)OC (configuration not stated) | -4 | 7 | 7 | -1 | 0 | -2 | · | · | ·
Cc1ccc(S(=O)(=O)N(C)C)cc1NC(=O)CN1C(=O)NC2(CCc3ccccc32)C1=O (configuration not stated) | -5 | 0 | 5 | -2 | -2 | · | · | · | ·
Cc1onc(-c2c(F)cccc2Cl)c1C(=O)OCC(=O)c1c[nH]c2ccccc12 | 2 | 0 | 58* | 3 | 11 | 2 | 20 | -28 | -11
O=c1[nH]c(CN2CCN(c3ccccc3)CC2)nc2scc(-c3ccccc3)c12 | -1 | -1 | 41* | 12 | -130 | 10 | 14 | 9 | -5
CCCCC1=CC2=CC(=O)C(C)(OC(=O)C3CCCC3)C(=O)C2=CO1 (configuration not stated) | 4 | 28 | 42* | 20 | -2 | 23 | 46* | 4 | 28
